Source: ChEMBL document CHEMBL1148336, “3-Aminopyrazole inhibitors of CDK2/cyclin A as antitumor agents. 1. Lead finding” (J Med Chem, 2004)
Values after ≈ are worked out from the molar mass of the structure shown.

How the values were obtained:
Rattus norvegicus [1] = experiment: Maximal concentration in male Sprague-Dawley rats after 5 mg/kg intravenous dose; assay type: ADME, organism-based; set-up: dose 5 mg/kg, route intravenous; conditions: in vivo
In short: (§1)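 Male Sprague Dawley rats (~270), fasted overnight, received a single iv or oral dose in PEG400, 4% Tween 80/dextrose (60:40), three rats per route. Jugular/catheter blood was drawn predose and at 5, 15 and 30 min and 1, 2, 4, 6 and 24 h, and plasma was analysed by LC/MS/MS. Analysis was noncompartmental: Cmax/Tmax observed, AUC by linear trapezoidal rule, and F from dose-normalized oral/iv AUC.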

[2] = In vivo retention time was evaluated for the compound after i.v. administration at a dose of 5 mg/kg was measured in rats; assay type: ADME, organism-based; set-up: dose 5 mg/kg, route intravenous; conditions: rat, iv; in short: as §1
[3] = biological target: Inhibitor of nuclear factor kappa-B kinase subunit beta (Homo sapiens, UniProt O14920); experiment: Inhibition of I-kappa-B-kinase beta activity
Chain of Inhibitor of nuclear factor kappa-B kinase subunit beta (O14920 whole entry): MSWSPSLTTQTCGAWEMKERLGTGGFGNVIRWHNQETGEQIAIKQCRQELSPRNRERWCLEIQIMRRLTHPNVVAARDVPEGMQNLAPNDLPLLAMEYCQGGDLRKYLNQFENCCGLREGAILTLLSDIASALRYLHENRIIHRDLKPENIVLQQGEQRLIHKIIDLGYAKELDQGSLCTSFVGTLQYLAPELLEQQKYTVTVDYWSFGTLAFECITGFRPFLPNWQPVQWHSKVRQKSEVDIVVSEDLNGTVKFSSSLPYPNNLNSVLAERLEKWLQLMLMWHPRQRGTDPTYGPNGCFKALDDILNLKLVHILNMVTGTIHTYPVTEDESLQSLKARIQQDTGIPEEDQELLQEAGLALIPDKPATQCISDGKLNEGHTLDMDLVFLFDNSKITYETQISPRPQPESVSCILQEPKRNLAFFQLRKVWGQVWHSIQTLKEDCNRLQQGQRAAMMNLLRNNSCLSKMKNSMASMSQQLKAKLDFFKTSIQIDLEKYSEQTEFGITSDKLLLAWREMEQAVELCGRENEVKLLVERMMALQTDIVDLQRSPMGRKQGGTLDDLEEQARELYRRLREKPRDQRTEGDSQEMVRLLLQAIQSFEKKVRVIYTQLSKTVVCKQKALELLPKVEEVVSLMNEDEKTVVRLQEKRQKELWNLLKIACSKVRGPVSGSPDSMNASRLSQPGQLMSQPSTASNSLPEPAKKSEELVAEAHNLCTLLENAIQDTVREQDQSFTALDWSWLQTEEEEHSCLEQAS
In short: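 ATP/33P-γ-ATP 2Km, substrate 5Km, 1% DMSO, 10–0.0015 μM compound, 30–90 min at room temperature. SPA detection.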

Casein kinase II = Casein kinase II (Homo sapiens, UniProt P19784+P67870+P68400); experiment: Inhibition of Casein kinase 2; assay type: protein-complex assay
Chain of Casein kinase II (P67870 whole entry): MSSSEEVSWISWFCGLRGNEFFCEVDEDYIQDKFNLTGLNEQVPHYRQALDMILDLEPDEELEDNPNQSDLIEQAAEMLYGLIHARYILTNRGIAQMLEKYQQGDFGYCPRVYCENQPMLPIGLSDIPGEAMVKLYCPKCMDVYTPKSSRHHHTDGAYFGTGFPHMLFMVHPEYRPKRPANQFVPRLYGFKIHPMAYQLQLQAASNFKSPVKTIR
Chain of Casein kinase II (P68400 whole entry): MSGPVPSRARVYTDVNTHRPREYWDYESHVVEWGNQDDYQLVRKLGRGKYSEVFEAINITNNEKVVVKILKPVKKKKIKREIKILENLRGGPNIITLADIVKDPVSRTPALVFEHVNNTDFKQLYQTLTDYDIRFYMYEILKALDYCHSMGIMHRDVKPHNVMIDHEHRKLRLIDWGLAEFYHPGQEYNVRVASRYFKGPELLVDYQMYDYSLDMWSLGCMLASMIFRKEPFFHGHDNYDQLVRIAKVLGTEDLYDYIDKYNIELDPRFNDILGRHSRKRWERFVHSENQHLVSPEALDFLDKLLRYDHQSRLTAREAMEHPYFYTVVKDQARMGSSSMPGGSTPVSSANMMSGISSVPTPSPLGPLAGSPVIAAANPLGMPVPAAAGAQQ
Chain of Casein kinase II (P19784 whole entry): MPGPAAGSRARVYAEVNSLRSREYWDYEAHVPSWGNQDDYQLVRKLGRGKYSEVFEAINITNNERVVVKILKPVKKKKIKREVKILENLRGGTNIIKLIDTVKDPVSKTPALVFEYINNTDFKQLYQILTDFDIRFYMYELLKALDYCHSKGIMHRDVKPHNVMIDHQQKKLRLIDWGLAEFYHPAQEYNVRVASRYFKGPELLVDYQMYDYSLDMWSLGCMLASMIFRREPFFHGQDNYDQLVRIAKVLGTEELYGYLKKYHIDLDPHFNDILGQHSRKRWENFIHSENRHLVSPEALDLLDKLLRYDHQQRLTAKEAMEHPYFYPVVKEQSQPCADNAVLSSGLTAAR
In short: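 33P-γ-ATP/ATP at 2Km, substrate 5Km, 1% DMSO, 3-fold dilutions from 10 μM, 30–90 min at room temperature. Phosphorylated substrate counted by SPA. Four-parameter logistic IC50, mean of at least two experiments.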

[4] = biological target: Hepatocyte growth factor receptor (Homo sapiens, UniProt P08581); experiment: Inhibition of MET kinase activity
In short: (§2)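 Radiometric kinase assay. Enzyme (0.7–100 nM) and substrate (5Km) incubated with ATP/33P-γ-ATP (2Km) and compound serially diluted 3-fold from 10 to 0.0015 μM, 1% DMSO, 30–90 min at room temperature. Product separated by SPA, Dowex or phosphocellulose filter, then counted.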

[5] = Solubility of compound was determined in buffer at a pH of 7; assay type: physicochemical; conditions: pH 7
In short: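 Nonequilibrium turbidimetric solubility. 10 mM DMSO stock was diluted into pH 7 buffer (2.5% DMSO), and turbidity was read at 50 and 250 μM. Solubility is the average of the highest clear and lowest turbid concentrations.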

[6] = biological target: Tyrosine-protein kinase ZAP-70 (Homo sapiens, UniProt P43403); experiment: Inhibition of Zeta-chain (TCR) associated protein kinase 70 kDa (ZAP70); in short: as §2
Chain of Tyrosine-protein kinase ZAP-70 (P43403 whole entry): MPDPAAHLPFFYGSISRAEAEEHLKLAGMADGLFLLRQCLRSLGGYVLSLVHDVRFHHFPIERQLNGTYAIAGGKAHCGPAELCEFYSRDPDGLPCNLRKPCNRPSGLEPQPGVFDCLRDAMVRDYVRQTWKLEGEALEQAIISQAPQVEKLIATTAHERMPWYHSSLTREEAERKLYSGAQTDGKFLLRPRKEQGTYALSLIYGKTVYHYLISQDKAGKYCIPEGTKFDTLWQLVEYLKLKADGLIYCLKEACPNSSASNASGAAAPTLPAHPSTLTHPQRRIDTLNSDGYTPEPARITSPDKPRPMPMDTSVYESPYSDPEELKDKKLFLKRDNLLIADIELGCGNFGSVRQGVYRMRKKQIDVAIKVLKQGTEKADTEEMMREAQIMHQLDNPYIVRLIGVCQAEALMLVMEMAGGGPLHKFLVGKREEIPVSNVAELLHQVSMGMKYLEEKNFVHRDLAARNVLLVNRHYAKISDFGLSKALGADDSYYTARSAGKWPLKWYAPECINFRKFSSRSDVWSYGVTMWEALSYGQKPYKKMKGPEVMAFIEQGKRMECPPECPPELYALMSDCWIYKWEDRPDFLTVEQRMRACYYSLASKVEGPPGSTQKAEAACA

Rattus norvegicus [7] = experiment: In vivo half-life period for compound after oral (po) administration at a dose of 10 mg/kg was measured in rats; assay type: ADME, organism-based; set-up: dose 10 mg/kg, route oral; in short: as §1
[8] = biological target: Fibroblast growth factor receptor 1 (Homo sapiens, UniProt P11362); experiment: Inhibition of Fibroblast growth factor receptor 1
Chain of Fibroblast growth factor receptor 1 (P11362 whole entry): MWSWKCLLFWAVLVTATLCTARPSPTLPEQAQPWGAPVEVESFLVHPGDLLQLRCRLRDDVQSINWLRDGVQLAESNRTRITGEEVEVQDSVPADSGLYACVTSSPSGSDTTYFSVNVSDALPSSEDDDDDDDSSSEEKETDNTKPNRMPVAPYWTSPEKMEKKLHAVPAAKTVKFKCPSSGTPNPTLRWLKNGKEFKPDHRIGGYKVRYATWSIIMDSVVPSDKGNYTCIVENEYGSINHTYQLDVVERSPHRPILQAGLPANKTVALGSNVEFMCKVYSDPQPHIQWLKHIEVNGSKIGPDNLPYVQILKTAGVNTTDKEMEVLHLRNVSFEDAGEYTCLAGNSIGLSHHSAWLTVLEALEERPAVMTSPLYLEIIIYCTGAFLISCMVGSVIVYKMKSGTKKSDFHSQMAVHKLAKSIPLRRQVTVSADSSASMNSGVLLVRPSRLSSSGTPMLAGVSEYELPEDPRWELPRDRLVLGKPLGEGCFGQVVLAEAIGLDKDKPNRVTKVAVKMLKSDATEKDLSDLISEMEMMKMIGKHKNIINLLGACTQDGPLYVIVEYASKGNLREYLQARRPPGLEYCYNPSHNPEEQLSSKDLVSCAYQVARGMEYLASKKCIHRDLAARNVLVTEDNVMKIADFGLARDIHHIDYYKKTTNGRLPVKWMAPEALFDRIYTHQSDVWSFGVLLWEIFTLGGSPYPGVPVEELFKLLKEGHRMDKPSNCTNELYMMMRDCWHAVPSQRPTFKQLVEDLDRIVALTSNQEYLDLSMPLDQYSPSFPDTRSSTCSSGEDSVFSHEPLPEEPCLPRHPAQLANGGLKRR
In short: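 Radiolabelled ATP at 2Km, substrate 5Km, 1% DMSO, compound 10 to 0.0015 μM, 30–90 min at room temperature. SPA capture.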

[9] = biological target: RAC-alpha serine/threonine-protein kinase (Homo sapiens, UniProt P31749); experiment: Inhibition of Protein kinase B (Akt-1)
Chain of RAC-alpha serine/threonine-protein kinase (P31749 whole entry): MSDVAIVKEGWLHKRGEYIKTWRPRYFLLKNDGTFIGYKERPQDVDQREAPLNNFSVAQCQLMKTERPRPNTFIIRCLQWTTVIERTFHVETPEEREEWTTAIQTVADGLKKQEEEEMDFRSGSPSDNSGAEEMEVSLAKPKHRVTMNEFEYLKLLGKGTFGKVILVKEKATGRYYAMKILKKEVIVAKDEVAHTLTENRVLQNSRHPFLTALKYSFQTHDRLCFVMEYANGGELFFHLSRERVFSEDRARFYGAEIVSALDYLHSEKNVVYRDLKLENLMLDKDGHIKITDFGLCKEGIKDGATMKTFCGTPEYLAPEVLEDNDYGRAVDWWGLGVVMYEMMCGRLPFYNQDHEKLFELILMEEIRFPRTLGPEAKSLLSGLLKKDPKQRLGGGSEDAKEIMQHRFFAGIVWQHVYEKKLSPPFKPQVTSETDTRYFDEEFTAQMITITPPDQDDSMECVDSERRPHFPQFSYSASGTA
In short: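 Recombinant AKT-1 (insect cells), 5 nM, with AKTtide in 10 mM Tris-HCl pH 7.4, 10 mM MgCl2, 7.4 mM DTT. ATP/33P-γ-ATP at 2Km, substrate at 5Km, 1% DMSO. 3-fold dilutions from 10 μM, 30–90 min at room temperature. Dowex resin separation, supernatant radioactivity counted.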

[10] = biological target: Mitogen-activated protein kinase 14 (Homo sapiens, UniProt Q16539); experiment: Inhibition of Mitogen-activated protein kinase p38 alpha; in short: as §2
Chain of Mitogen-activated protein kinase 14 (Q16539 whole entry): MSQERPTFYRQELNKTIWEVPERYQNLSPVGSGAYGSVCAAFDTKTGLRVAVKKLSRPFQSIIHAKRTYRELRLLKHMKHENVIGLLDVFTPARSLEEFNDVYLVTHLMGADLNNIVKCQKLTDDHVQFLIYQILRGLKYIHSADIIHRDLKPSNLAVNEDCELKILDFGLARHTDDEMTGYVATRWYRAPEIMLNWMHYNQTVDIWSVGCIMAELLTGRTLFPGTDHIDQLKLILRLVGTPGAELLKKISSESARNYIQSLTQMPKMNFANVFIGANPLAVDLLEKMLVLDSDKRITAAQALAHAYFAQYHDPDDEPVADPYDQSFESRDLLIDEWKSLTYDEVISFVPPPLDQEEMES

[11] = biological target: Tyrosine-protein kinase ABL (Homo sapiens, UniProt P00519+P42684); experiment: Inhibition of V-abl tyrosine kinase (ABL); assay type: protein assay
In short: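 ABL at 1.2 nM, recombinant from insect cells, with MBP in 50 mM Hepes pH 7.5, 3 mM MgCl2, 3 mM MnCl2, 1 mM DTT, 3 μM NaVO3. 2Km ATP/33P-γ-ATP, 5Km substrate, 1% DMSO. 3-fold series from 10 μM, 30–90 min at room temperature. SPA readout.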

[12] = biological target: Cyclin-dependent kinase 4/cyclin D1 (Homo sapiens, UniProt P11802)
Chain of Cyclin-dependent kinase 4/cyclin D1 (P11802 whole entry): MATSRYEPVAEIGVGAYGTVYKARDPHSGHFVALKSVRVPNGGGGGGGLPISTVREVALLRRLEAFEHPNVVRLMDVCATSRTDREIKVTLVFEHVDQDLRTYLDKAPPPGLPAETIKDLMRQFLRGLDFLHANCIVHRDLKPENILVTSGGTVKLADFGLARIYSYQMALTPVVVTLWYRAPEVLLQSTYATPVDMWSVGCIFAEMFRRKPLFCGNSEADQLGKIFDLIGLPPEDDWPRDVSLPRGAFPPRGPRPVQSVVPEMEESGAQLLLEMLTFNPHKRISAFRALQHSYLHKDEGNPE
Chain of Cyclin-dependent kinase 4/cyclin D1 (P24385 whole entry, further chain): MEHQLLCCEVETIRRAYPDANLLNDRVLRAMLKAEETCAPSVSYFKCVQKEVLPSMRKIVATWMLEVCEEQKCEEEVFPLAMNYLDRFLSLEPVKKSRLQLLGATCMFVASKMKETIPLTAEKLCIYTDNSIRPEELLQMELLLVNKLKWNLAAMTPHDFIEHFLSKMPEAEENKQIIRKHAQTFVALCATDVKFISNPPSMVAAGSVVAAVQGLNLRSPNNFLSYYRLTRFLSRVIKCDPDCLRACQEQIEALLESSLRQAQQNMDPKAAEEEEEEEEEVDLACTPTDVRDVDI

Rattus norvegicus [13] = experiment: In vivo area under curve was determined for the compound after i.v. administration at a dose of 5 mg/kg in rats; assay type: ADME, organism-based; set-up: dose 5 mg/kg, route intravenous; conditions: iv; in short: as §1
Rattus norvegicus [14] = experiment: In vivo maximum time required for clearance of compound after oral (po) administration at a dose of 10 mg/kg was measured in rats; assay type: ADME, organism-based; set-up: dose 10 mg/kg, route oral; in short: as §1
[15] = Ability of compound to bind to plasma protein was evaluated in HSA cells; assay type: ADME, cell-based; conditions: mouse, HSA cells (so in the source), read-out: PPB
In short: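 HPLC retention time measured on a column coupled with human serum albumin. Percent bound is assigned by comparing the retention time with those of known standards.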

Compound: O=C(Cc1ccc2ccccc2c1)Nc1cc(C2CC2)n[nH]1
- Cmax (Rattus norvegicus [1]): 19.4 µM
- MRT [2]: 1.31 h
- IC50 [3]: > 10 µM
- IC50 (Casein kinase II): > 10 µM
- IC50 [4]: > 10 µM
- solubility [5]: 22 µM (≈ 6.41 µg/mL)
- IC50 [6]: > 10 µM
- T1/2 (Rattus norvegicus [7]): 2.38 h
- IC50 [8]: > 10 µM
- IC50 [9]: > 10 µM
- IC50 [10]: > 10 µM
- IC50 [11]: > 10 µM
- IC50 [12]: > 10 µM
- AUC total (Rattus norvegicus [13]): 21.24 µM·h
- T max (Rattus norvegicus [14]): 1.39 h
- fraction unbound [15]: 0.01
